# TLR9-MyD88 inh: inhibitors of TLR9-MyD88 association in cells, primary screen, cell-based, CHO, BLA complementation, fluorescence | 0.21% of 340,000 active | AID 504734, 2011 | inhibition, % at 4.98 µM | CCF4 FRET ratio;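 active = inhibition above the mean over all tested compounds plus 3 SD, cut at about 21% in these data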;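 also: 0% = DMSO only wells and 100% = clavulanate BLA inhibitor control wells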
# TLR4 MyD88 comp: inhibitors of TLR4-MyD88 association in cells, primary screen, cell-based, HeLa CL3-4, BLA complementation, FRET ratio | HeLa CL3-4 TLR4/MyD88 BLA complementation | inhibition, % at 8.4 µM | 0.18% of 200,000 active | AID 861, 2007; in the data active = inhibition above about 25%;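 also: 0% = vehicle and 100% = reference inhibitor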
# UPR XBP1 act: activators of adaptive XBP1 UPR arm, primary screen, cell-based, CHO-XBP1 luciferase reporter, luminescence, uHTS | IRE1-XBP1 UPR activation; percent of tunicamycin response, DMSO as zero | 0.33% of 330,000 active | activation, % at 20 µM;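 active = versus positive control, 20 µM dose yields 30% or more activation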;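 also: 100% = tunicamycin at 10 µg/mL and 0% = DMSO only wells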
#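 Material: CHO-XBP1 cells stably carrying IRE1-XBP1-driven luciferase reporter / Amount: 1000 cells per well / Compound: 20 µM, 1% DMSO / Times: 6 h treatment, 37 °C / Detection: luciferase luminescence / Measure: % activation of reporter signal versus tunicamycin and DMSO controls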
# CHOP inh: inhibitors of CHOP promoter induction, primary screen, cell-based, unfolded protein response, luciferase reporter; AID 2732, 2010; inhibition, % at 10 µM; CHO-K1 CHOP-promoter luciferase, tunicamycin-induced, 15-18 h; 3.8% of 220,000 active;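 active = compounds that reduced the stress-induced luciferase reporter signal by more than about 70% of percent inhibition, limit read from the data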;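 also: 0% = tunicamycin plus vehicle and 100% = wells without tunicamycin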
# NOD2 RIPK2 PPI: NOD2-RIPK2 binding disruptors in cells, primary screen, fluorescence, CHO cells, BLA complementation; 0.38% of 360,000 active; inhibition, % at 4.98 µM; Receptor-interacting serine/threonine-protein kinase 2 (Homo sapiens), O43353; CCF4 ratio; in the data active = inhibition above about 21%;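 also: 0% = vehicle only and 100% = reference blocker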
# CHOP UPR activ: activators of apoptotic CHOP UPR arm, primary screen, cell-based, CHO-CHOP luciferase reporter, luminescence, uHTS; UPR activation; percent of tunicamycin response over DMSO baseline; activation, % at 10 µM; 0.34% of 330,000 active;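 active = at 10 µM dose, activation of 40% or more, normalized to positive control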;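 also: 100% = tunicamycin at 10 µg/mL and 0% = DMSO alone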
#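 assay system = CHO CHOP reporter cells | amount = 500 CHO-CHOP cells per well | buffer or medium = F12 with 10% FBS | incubation = 16-18 h cell attachment, then 6 h compound exposure, 37 °C | detection = luminescence read with Steady-Glo | read-out = percent activation relative to tunicamycin control | controls = tunicamycin high control, DMSO low control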
# Starred values were filed as active, the others as inactive; . = no result shown. The sample as a whole holds a higher share of hits than the screen did.
SMILES,TLR9-MyD88 inh,TLR4 MyD88 comp,UPR XBP1 act,CHOP inh,NOD2 RIPK2 PPI,CHOP UPR activ
O=C(CCN1C(=O)/C(=C\c2ccccc2)SC1=S)N1CCCCC1,5.8,.,-3.3,.,-8.1,8.5
O=C(/C=C/c1ccc(O)c([N+](=O)[O-])c1)c1ccc2ccccc2c1,-1.8,.,6.3,.,-9.3,4.6
COc1ccc(C(CNC(=O)c2ccc(OCc3csc(C)n3)cc2)N2CCCC2)cc1 (stereo not given),-0.4,.,.,.,-5.0,.
Cc1cc(C)cc(N=Cc2ccc([N+](=O)[O-])s2)c1,-1.0,-2.2,0.9,-72.3,-4.8,2.8
Cc1cc(C)cc(NC(=O)c2nnn(Cc3cc(C)ccc3C)c2N)c1,-13.2,-4.0,0.2,92.9*,1.5,1.3
COc1ccc(C(=O)/C=C/c2cn(CC(O)CN3CCOCC3)c3ccccc23)cc1 (stereo not given),10.5,-0.2,.,28.1,18.6,.
O=C(N/N=C/c1c(O)ccc2ccccc12)c1cccc(C(F)(F)F)c1,8.7,2.4,1.3,77.8*,14.4,3.0
COc1c2occc2c(OC)c2c(=O)cc(C(F)(F)F)oc12,-5.2,3.1,-0.1,14.7,-12.4,0.5
O=C(Nc1ccc2nc(-c3cccs3)c(-c3cccs3)nc2c1)NC1CC1,-7.7,-0.5,-2.4,91.7*,-2.7,-0.2
Cc1cccc(OCC(=O)Nc2ccc3c(C)cc(=O)oc3c2)c1,-7.3,8.8,0.1,92.3*,2.0,-0.3
N#CCCC1(CCC#N)c2ccccc2C(=O)c2ccccc21,.,.,.,.,-0.3,.
Fc1cccc2sc(Nc3nc4cc5c(cc4s3)OCO5)nc12,-13.3,-2.1,2.3,41.1,-5.2,4.1
Cc1c(Cl)c([N+](=O)[O-])nn1Cc1ccc(C(=O)N/N=C\c2ccccn2)o1,12.4,-0.3,.,73.5*,-3.4,.
Cc1ccc2c(c1)C(=O)N1c3cc(C)c(C)cc3NC(=O)C1C(=O)N2 (stereo not given),.,.,.,.,2.0,.
CCc1cccc2c(N=O)c(O)[nH]c12,19.6,4.5,-2.4,8.1,3.3,-2.0
CCCN(C(=O)C1=COCCO1)c1c(N)n(Cc2ccccc2)c(=O)[nH]c1=O,1.1,.,5.0,.,3.8,0.4
Cc1cc(C(=O)NC(=S)Nc2cccc(NC(=O)C(C)C)c2)ccc1[N+](=O)[O-],11.6,8.5,0.7,80.6*,-2.5,1.7
CCCCCCc1nc2ccccc2c(=O)n1NC(=O)c1c(O)c2cccc3c2n(c1=O)CCC3,.,-15.6,.,85.3*,.,.
Clc1ccsc1-c1ccc2ccccc2n1,3.7,-10.1,0.9,89.5*,-2.9,7.7
COc1ccc(NC(=S)Nc2cc(C)[nH]n2)cc1Cl,-10.3,.,-1.3,-6.1,4.8,5.8
COc1ccc(NC(=S)Nc2cc(-c3ccccc3)[nH]n2)cc1Cl,1.3,-1.7,1.1,77.9*,-1.1,-0.2
COCc1cc(/C=N\NC(=O)COc2ccc(Cl)cc2)ccc1OC,-0.8,5.2,-4.2,8.1,-4.5,1.5
Cc1ccccc1NS(=O)(=O)c1ccc(NC(=O)CSCc2ccc(Br)cc2)cc1,-6.8,4.1,-6.3,79.8*,-3.9,1.5
O=C(/C(=C/c1ccccc1)c1ccccc1)N1CCCCC1,1.1,-6.4,-1.2,86.9*,-11.7,-1.9
COc1cccc(CN2CC(C(=O)N3CCN(c4ccc(Cl)cc4)CC3)CCC2=O)c1 (stereo not given),-6.2,.,-4.5,.,-4.1,1.0
SMILES,TLR9-MyD88 inh,TLR4 MyD88 comp,UPR XBP1 act,CHOP inh,NOD2 RIPK2 PPI,CHOP UPR activ
COc1ccc2c(c1)-c1c(ssc1=S)C(C)(C)N2,-5.7,-5.5,4.7,42.7,-4.9,-2.0
O=C(c1ccco1)n1nc(-c2ccccc2)nc1NCc1ccco1,-6.6,-6.1,4.6,80.7*,-2.9,3.6
CCOC(=O)c1c(NC(=O)CN2CCCCC2)sc2c1CCN(C(=O)OCC)C2,-15.7,10.7,-1.8,81.4*,0.6,2.0
CCCc1nc(SC2CCCC2)c2c(=O)n(C)c(=O)n(C)c2n1,7.5,.,3.9,75.4*,-0.5,4.8
CCN1C(=O)[C@@H]2[C@@H]3CN(S(=O)(=O)c4ccc(C)cc4)[C@@H](c4ccccc4F)[C@@H]3C(=O)C[C@@H]2C1=O,.,.,.,.,-7.0,.
CCN(Cc1ccccc1)S(=O)(=O)c1ccc(C(=O)Nc2nnc(-c3ccccc3OC)o2)cc1,6.5,2.4,-1.6,85.0*,-2.5,2.6
CN(C)c1cccc(NC(=O)C2Cc3c(-c4cccnc4)ccnc3O2)c1 (stereo not given),.,.,.,.,3.2,.
COc1ccc(C(C(=O)NC2CCCC2)n2c(Cc3cc(F)cc(F)c3)nc3ccccc32)cc1 (stereo not given),.,.,.,.,-0.3,.
CCC1CCCCN1c1nc(-c2cccc(OC)c2O)nc2ccccc12 (stereo not given),-9.5,2.7,-1.6,34.2,0.6,1.4
CC(C)C(=O)N1CCC1(C)C(=O)Nc1cccc(Oc2ccccc2)c1 (stereo not given),.,.,.,.,-2.7,.
CC12CCC(C/C1=N/NC(=O)Nc1ccccc1)C2(C)C (stereo not given),5.6,-6.0,3.8,89.6*,-4.4,2.1
C[C@@H](c1ccccc1)N1C[C@H](COCc2ccccc2)Oc2cc(N3CC[C@H](N(C)C)C3)ccc2S1(=O)=O,.,.,.,.,11.0,.
CC1=C(C(=O)N(C(C)C)C(C)C)CC(CC(=O)NC2CCCCC2)C(=O)N1Cc1ccc(C(C)(C)C)cc1 (stereo not given),.,.,.,.,-6.0,.
Cc1ccc2c(c1)Oc1ccc(NC(=O)CCl)cc1C(=O)N2,6.8,6.3,-5.7,107.1*,15.7,15.8
CC1=NN(c2ccccc2)C(=O)/C1=C\C=C\c1ccccc1,.,.,-1.0,-18.9,-15.1,3.1
Cc1cc(=O)oc2cc(NC(=O)C3COc4ccccc4O3)ccc12 (stereo not given),-0.8,-7.3,0.5,88.9*,11.7,4.4
COc1ccc(N2CCN(S(=O)(=O)c3ccc4c(c3)CCCC4)CC2)c([N+](=O)[O-])c1,-1.5,-9.9,-4.4,71.4*,-1.1,5.6
c1ccc(-c2ccc(-c3nc(-c4ccccn4)no3)cc2)cc1,4.8,-1.0,-9.4,105.2*,-2.1,-9.3
O=C(CSc1nnc(-c2ccccc2)c(-c2ccccc2)n1)N1CCOCC1,-10.6,-2.5,-4.3,72.4*,-3.5,-2.2

# Compound activity deposited in PubChem by several laboratories.
